The values below come from ChEMBL document CHEMBL3808289, “Discovery of a Selective Series of Inhibitors of Plasmodium falciparum HDACs” (ACS Med Chem Lett, 2016).

The source made the active and inactive calls. The rule behind the calls is not given here.

The target in one data set is Histone deacetylase 3 (Homo sapiens, UniProt O15379). Put plainly: Inhibition of human HDAC3. In short, it runs like this: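 HDAC3 was measured within a human HDAC enzyme panel (HDAC1–7 and 9), with concentrations tested up to 5 μM.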
Histone deacetylase 3, sequence (O15379 whole entry): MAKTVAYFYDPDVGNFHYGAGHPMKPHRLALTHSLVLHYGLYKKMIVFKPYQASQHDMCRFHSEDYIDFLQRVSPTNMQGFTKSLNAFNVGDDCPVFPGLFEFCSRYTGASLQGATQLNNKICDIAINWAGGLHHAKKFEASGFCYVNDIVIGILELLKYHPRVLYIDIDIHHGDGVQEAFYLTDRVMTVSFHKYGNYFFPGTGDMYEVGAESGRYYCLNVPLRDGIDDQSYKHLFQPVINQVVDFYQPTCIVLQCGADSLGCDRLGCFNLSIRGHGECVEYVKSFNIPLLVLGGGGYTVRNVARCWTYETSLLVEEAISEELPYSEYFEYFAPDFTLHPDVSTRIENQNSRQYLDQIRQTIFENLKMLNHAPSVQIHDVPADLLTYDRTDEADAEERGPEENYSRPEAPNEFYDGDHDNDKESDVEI
Data set [1] is described as follows: Clearance in NMRI mouse plasma 2 mg/kg, iv by LC-MS/MS analysis. It is filed as ADME, organism-based.
The nature of data set [2]: Inhibition of HDAC1 in Plasmodium falciparum 3D7 infected in human erythrocytes assessed as histone H4 hyperacetylation at lysine8 residue by western blotting method. The class given is cell-based. In short, it runs like this: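 P. falciparum parasites inside erythrocytes were treated with increasing compound concentrations. Histone H4 lysine 8 acetylation was analysed, and the concentration giving hyperacetylation was expressed as an EC50.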
On the technique in general: Immunoblotting shows a protein as a band on a membrane.

In data set [3] the target is Histone deacetylase 2 (Homo sapiens) (UniProt Q92769). Put plainly: Inhibition of human HDAC2 at 5 uM.
Histone deacetylase 2 (Homo sapiens), sequence (Q92769 whole entry): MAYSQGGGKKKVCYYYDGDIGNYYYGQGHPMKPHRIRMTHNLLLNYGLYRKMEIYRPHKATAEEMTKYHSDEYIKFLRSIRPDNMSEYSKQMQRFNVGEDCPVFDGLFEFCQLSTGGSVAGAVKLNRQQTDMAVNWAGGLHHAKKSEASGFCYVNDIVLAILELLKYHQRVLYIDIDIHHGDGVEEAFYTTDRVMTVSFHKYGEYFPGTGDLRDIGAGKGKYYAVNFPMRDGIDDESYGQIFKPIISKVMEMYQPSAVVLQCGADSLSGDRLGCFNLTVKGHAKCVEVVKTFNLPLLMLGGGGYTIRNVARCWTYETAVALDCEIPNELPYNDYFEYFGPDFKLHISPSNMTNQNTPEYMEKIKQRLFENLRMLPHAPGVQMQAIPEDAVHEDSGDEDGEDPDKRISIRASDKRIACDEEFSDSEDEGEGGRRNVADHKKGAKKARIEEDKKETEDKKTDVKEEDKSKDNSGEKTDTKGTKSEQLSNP
Data set [4] can be described thus: Cytotoxicity against human HeLa cells assessed as cell viability after 72 hrs by CellTiter-Glo assay. The class given is cell-based. On the technique in general: In ATP-based viability assays light output follows the ATP content of the culture.
Data set [5] concerns the target T1, Histone deacetylase 7 (Homo sapiens) (UniProt Q8WUI4).
T1 sequence (whole entry): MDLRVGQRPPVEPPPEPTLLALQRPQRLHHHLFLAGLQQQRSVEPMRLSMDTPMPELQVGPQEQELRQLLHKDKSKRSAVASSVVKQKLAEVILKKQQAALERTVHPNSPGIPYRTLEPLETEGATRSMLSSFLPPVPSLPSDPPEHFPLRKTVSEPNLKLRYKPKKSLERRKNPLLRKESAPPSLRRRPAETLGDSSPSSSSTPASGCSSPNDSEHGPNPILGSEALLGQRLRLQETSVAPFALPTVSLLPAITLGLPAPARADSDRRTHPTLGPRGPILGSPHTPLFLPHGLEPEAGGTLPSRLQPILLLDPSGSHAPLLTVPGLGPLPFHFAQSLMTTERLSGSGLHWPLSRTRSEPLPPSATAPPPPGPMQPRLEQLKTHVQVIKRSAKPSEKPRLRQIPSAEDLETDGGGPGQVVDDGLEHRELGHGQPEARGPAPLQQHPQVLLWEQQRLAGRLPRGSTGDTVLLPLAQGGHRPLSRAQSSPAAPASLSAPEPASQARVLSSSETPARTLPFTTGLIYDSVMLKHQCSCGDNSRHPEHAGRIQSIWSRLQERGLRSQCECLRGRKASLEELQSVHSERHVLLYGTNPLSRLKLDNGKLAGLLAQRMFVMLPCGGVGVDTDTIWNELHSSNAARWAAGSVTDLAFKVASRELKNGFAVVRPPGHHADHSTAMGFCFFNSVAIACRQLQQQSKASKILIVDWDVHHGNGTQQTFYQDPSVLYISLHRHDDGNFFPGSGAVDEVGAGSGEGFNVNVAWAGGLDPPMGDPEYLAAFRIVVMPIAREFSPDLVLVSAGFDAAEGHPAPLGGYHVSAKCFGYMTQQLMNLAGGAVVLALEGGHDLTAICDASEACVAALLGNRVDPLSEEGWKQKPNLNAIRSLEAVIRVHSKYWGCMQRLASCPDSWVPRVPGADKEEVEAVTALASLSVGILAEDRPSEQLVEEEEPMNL
The data set is described as follows: Inhibition of human HDAC7 at 5 uM.

For the next data set, the system named is Plasmodium falciparum. The data set is described as follows: Antimalarial activity against Plasmodium falciparum 3D7 infected human erythrocytes assessed as parasite growth inhibition after 72 hrs by spectrophotometry. The class given is functional, organism-based. The note with it: 3D7, 72 h. In short, it runs like this:
(§1)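 Cell-based read-outs (parasite growth in erythrocytes; class I HDAC activity in HeLa) were run with multiple repetitions of each assay to limit variability.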

Data set [6] has as its target T2, Histone deacetylase 1 (Homo sapiens, UniProt Q13547). The data set is described as follows: Inhibition of human HDAC1 at 5 uM.
Data set [7] has as its target Histone deacetylase 9 (Homo sapiens) (UniProt Q9UKV0). Put plainly: Inhibition of human HDAC9 at 5 uM.
Data set [8] in a line: Cytotoxicity against human HUVEC cells assessed as cell viability after 72 hrs by CellTiter-Glo assay. It is filed as cell-based.
For data set [9], the target named is T3, Protein deacetylase HDAC6 (Homo sapiens) (UniProt Q9UBN7).
T3 sequence (whole entry): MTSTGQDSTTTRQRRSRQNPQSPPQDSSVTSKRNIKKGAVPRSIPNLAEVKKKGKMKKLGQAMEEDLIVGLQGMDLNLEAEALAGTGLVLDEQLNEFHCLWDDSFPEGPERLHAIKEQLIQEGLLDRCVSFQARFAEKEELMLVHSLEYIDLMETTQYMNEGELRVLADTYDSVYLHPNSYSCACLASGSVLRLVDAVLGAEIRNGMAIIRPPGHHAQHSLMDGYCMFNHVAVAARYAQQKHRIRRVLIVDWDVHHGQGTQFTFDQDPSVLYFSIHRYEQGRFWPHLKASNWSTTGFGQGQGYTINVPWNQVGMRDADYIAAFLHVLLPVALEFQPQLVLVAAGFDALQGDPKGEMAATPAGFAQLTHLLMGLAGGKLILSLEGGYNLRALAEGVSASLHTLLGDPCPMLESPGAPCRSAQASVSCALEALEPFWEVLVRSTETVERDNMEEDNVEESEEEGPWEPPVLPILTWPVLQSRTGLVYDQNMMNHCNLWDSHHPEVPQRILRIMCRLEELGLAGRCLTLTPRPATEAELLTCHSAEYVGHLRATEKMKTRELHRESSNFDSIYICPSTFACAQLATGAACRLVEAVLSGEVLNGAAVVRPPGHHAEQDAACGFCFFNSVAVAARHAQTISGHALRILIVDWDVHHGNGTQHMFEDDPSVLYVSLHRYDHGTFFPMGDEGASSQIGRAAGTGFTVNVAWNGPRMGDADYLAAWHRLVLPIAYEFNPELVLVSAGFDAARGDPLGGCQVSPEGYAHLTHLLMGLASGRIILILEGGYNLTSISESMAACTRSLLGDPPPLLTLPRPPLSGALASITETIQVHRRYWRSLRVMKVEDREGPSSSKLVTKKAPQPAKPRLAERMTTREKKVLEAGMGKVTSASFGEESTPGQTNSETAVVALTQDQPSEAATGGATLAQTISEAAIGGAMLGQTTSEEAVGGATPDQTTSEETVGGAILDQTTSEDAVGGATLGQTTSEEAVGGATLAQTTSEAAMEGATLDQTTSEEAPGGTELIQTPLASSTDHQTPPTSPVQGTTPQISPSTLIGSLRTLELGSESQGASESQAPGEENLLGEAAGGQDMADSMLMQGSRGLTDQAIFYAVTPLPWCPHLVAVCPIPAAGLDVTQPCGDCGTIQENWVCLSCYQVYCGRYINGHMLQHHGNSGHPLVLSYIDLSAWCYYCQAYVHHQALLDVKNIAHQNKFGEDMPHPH
Put plainly: Inhibition of human HDAC6 at 5 uM.

Data set [10] has as its target T2, Histone deacetylase 1. Put plainly: Inhibition of recombinant human His-tagged HDAC1 expressed in insect cells preincubated for 10 mins followed by addition of FLUOR DE LYS as fluorescent substrate measured after 1 hr by spectrophotometry.
Data set [11] concerns the target Histone deacetylase 5 (Homo sapiens) (UniProt Q9UQL6). The data set is described as follows: Inhibition of human HDAC5 at 5 uM.
Data set [12] concerns the target Histone deacetylase 4 (Homo sapiens) (UniProt P56524). The data set is described as follows: Inhibition of human HDAC4 at 5 uM.
Data set [13] is described as follows: Inhibition of class 1 histone deacetylase in human HeLa cells using FLUOR DE LYS as fluorescent substrate after 4 hrs by spectrophotometry. The class given is cell-based. The gist of the method:
as §1

Data set [14] is described as follows: Intrinsic clearance in CD1 mouse liver microsomes at 1 uM by LC-MS/MS analysis. It is filed as ADME. Particulars: read-out: CLH. On the technique in general: Liver microsomes are a subcellular fraction often used to study metabolism.
Data set [15] is described as follows: Intrinsic clearance in human liver microsomes at 1 uM by LC-MS/MS analysis. The class given is ADME. The note with it: read-out: CLH.
The nature of data set [16]: Intrinsic clearance in Han Wistar rat liver microsomes at 1 uM by LC-MS/MS analysis. The note with it: read-out: CLH. The class given is ADME.

Broadly, the IC50 is the concentration needed to halve the response being measured. In general, clearance refers to a measure of how efficiently the substance is removed, as volume per time. What is called EC50 is the concentration giving half of the maximal effect. In general, CC50 refers to the concentration that lowers cell viability or growth by half.

T2 sequence (Q13547 whole entry): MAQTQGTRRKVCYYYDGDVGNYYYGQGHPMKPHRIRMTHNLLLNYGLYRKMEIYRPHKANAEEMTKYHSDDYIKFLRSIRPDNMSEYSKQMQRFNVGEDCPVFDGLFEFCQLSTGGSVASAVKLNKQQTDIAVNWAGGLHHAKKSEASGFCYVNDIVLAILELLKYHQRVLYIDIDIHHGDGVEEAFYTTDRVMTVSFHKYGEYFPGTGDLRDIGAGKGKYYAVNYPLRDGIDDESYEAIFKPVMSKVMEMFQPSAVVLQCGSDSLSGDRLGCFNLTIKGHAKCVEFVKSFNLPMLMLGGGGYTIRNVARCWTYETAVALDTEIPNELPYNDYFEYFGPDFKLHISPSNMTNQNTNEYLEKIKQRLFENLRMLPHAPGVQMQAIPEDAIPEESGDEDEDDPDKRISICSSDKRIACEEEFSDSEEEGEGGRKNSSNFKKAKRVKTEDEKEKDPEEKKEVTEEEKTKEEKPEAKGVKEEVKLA
Histone deacetylase 5 (Homo sapiens), sequence (Q9UQL6 whole entry): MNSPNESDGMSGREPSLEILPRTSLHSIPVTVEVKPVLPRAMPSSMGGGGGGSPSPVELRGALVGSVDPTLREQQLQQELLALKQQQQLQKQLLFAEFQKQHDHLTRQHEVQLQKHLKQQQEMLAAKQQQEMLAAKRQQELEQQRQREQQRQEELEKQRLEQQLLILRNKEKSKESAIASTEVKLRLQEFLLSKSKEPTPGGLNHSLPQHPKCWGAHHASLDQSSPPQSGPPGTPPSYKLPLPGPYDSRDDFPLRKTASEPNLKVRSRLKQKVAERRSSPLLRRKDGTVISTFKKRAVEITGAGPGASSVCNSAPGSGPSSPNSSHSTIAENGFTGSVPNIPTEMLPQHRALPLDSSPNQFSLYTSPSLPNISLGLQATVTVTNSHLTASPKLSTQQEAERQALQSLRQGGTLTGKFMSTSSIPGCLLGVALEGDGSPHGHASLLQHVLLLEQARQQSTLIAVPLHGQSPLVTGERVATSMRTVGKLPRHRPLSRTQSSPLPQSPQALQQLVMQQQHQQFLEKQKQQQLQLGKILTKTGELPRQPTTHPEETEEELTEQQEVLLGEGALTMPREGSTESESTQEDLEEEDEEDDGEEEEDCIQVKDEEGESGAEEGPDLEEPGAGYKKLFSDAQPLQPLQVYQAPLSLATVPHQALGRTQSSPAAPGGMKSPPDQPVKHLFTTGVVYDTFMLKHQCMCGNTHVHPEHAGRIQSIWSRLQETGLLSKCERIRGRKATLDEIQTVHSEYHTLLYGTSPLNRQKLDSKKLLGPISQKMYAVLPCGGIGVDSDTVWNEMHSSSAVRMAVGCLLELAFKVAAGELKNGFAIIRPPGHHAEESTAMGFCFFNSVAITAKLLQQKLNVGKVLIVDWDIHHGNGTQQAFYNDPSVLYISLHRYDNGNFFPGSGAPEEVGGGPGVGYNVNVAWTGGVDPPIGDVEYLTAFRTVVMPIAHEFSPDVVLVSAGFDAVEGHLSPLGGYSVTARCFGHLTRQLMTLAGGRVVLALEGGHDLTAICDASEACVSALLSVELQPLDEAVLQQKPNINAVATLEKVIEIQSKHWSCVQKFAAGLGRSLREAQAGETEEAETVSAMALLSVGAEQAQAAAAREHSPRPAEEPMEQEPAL
Histone deacetylase 4 (Homo sapiens), sequence (P56524 whole entry): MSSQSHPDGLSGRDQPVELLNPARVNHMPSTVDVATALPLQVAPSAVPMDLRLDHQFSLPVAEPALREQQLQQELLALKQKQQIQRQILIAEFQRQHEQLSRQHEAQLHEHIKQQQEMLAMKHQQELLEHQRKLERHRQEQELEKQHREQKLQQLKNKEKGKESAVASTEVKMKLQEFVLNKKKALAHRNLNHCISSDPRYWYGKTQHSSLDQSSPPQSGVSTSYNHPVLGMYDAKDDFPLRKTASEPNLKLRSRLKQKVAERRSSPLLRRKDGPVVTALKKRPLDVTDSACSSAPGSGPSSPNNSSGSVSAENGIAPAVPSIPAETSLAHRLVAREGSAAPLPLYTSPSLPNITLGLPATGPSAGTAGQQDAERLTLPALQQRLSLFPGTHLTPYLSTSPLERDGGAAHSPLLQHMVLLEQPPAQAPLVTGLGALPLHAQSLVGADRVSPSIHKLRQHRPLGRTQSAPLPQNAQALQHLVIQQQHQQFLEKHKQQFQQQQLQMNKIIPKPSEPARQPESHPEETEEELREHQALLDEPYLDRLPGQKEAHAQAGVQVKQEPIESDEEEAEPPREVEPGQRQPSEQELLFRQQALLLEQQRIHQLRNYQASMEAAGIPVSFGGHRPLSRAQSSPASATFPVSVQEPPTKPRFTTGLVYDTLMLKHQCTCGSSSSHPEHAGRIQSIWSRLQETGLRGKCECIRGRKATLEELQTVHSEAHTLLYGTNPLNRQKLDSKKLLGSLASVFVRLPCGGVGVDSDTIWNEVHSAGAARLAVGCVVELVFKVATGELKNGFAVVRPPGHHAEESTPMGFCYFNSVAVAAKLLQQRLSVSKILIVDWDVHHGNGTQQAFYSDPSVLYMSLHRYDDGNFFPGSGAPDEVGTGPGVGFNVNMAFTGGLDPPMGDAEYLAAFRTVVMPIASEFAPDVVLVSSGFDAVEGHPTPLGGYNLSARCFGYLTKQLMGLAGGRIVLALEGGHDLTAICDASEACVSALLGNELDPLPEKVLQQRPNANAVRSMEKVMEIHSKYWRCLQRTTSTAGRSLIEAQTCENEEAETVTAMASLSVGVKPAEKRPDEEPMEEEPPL
Histone deacetylase 9 (Homo sapiens), sequence (Q9UKV0 whole entry): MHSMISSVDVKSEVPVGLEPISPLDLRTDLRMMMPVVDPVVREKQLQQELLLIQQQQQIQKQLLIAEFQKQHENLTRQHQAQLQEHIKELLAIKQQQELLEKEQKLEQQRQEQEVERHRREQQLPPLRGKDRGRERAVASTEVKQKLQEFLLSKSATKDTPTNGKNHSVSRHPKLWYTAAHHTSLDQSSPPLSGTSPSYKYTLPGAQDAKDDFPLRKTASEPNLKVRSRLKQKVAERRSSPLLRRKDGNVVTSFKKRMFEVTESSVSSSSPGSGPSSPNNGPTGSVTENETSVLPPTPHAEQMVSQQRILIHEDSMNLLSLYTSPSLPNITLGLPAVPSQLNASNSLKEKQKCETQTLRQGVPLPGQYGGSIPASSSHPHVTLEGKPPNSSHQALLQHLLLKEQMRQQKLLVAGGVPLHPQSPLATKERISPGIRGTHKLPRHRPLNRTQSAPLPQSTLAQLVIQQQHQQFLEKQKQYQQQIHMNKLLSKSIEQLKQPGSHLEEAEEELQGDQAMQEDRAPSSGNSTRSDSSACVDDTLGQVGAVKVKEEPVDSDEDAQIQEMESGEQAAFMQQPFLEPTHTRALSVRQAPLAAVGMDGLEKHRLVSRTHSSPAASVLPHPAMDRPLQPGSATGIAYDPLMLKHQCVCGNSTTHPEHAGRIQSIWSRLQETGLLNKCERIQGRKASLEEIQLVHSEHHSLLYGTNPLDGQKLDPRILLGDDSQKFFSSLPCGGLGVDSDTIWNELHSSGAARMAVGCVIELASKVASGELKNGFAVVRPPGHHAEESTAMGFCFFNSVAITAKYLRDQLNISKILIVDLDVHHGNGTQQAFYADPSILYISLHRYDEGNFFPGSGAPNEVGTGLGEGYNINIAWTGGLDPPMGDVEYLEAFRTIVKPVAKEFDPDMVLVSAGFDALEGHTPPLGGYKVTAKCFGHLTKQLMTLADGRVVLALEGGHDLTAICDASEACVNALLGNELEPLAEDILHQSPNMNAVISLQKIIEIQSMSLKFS

With `CNC(=O)CCCCC[C@H](NC(=O)c1cncs1)c1ncc(-c2ccc(-c3ccn[nH]3)cc2)[nH]1`, the IC50 against Histone deacetylase 3 was determined as 330 nM; at Histone deacetylase 1 [10], 1850 nM; in data set [13], 16.6 µM. Moreover, in data set [1], the clearance was determined as 247 mL/min/kg. Moreover, the values for the EC50 (in [2]; in the data set on Plasmodium falciparum) were 350 nM and 450 nM, respectively. For the same compound, the inhibition entry (in data set [3]; in [5]; at Histone deacetylase 1 [6]; in [7]; in data set [9]; in data set [11]) was “inactive” in each case. For the same compound, the inhibition entry in data set [12] was “inactive”. Also, the CC50 at 72 h in data set [4] and in [8] was more than 25 µM each time. Besides, the microsomal CLint at 1 µM was 12 µL/min/mg in data set [14], 19 µL/min/mg in data set [15] and 27 µL/min/mg in [16].
